From ChEMBL document CHEMBL1122898, “Antiulcer agents. 1. Gastric antisecretory and cytoprotective properties of substituted imidazo[1,2-a]pyridines” (1985)
The source made the active and inactive calls. The rule behind the calls is not given here.

How the values were obtained:
[1] = system: Canis familiaris; assay: Inhibition of histamine stimulated gastric acid secretion in adult mongrel dogs at dose 1 mg/kg given intravenously; assay type: functional; conditions: Canis lupus familiaris, Stomach, route intravenous
How it was run: (§1)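 Dogs with Heidenhain pouches, 12–18 kg, fasted 18 h. Compound given iv in 3 mL or by gavage in 5 mL of 0.4% methylcellulose/saline, 1 h after infusion start. 30-min collections titrated. Summed 3-h AO against the same dog's control AO gives % inhibition. Usually one dog per compound.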

[2] = system: Rattus norvegicus; assay: Gastric antisecretory activity in the pylorus-ligated rat and the reduction in acid output was measured after 4 hr by intraperitoneal (ip) administration of 40 mg/kg dose.; assay type: functional
How it was run: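 Male Charles River CD rats, 150–200 g, fasted 24 h. Pylorus ligated under Brevital anesthesia. 40 mg/kg given ip in 2.5% Tween 80 at ligation. Stomach contents collected at 4 h and titrated with 0.1 N NaOH to pH 7.0. % inhibition from mean AO, 6 treated vs 8 control rats. Student's t test.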

[3] = organism: Rattus norvegicus; assay: Oral gastric cytoprotective activity in the rat against ethanol-induced lesions was evaluated; conditions: Stomach
[4] = system: Canis familiaris; assay: Inhibition of histamine stimulated gastric acid secretion in adult mongrel dogs at dose 2 mg/kg given intravenously; assay type: functional; conditions: Canis lupus familiaris, Stomach, route intravenous; how it was run: as §1
[5] = system: Canis familiaris; assay: Inhibition of histamine stimulated gastric acid secretion in mongrel dogs following 4 mg/kg p.o. administration.; assay type: functional; conditions: Canis lupus familiaris, Stomach, route oral; how it was run: as §1
[6] = system: Canis familiaris; assay: Inhibition of histamine stimulated gastric acid secretion in adult mongrel dogs at dose 5 mg/kg given intravenously; assay type: functional; conditions: Canis lupus familiaris, Stomach, route intravenous; how it was run: as §1
[7] = system: Canis familiaris; assay: Inhibition of histamine stimulated gastric acid secretion in adult mongrel dogs at dose 8 mg/kg given orally; assay type: functional; conditions: Canis lupus familiaris, Stomach, route oral; how it was run: as §1
[8] = organism: Rattus norvegicus; assay: Oral gastric cytoprotective activity in the rat against ethanol-induced lesions; assay type: functional; conditions: Stomach
How it was run: (§2)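 Rats fasted and water-deprived for 20 h. Compound given orally, 1–30 mg/kg in 0.4% methylcellulose/saline, 30 min before 1 mL absolute ethanol po. Killed 1 h after ethanol. Linear hemorrhagic lesion lengths totalled per stomach, expressed as group mean. ED50 by linear regression.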

[9] = system: Canis familiaris; assay: Inhibition of histamine stimulated gastric acid secretion in adult mongrel dogs at dose 2 mg/kg given orally; assay type: functional; conditions: Canis lupus familiaris, Stomach, route oral; how it was run: as §1
[10] = system: Canis familiaris; assay: Inhibition of histamine stimulated gastric acid secretion in adult mongrel dogs at dose 0.1 mg/kg given intravenously; assay type: functional; conditions: Canis lupus familiaris, Stomach, route intravenous; how it was run: as §1
[11] = system: Canis familiaris; assay: Inhibition of histamine stimulated gastric acid secretion in adult mongrel dogs at dose 4 mg/kg given orally; assay type: functional; conditions: Canis lupus familiaris, Stomach, route oral; how it was run: as §1
[12] = organism: Canis familiaris; assay: Relative potency was calculated; value ranges from 0.1-2.1; assay type: functional, Canis lupus familiaris
[13] = system: Canis familiaris; assay: Effective dose against histamine stimulated gastric acid secretion in adult mongrel dogs given orally; value ranges from 2.1-14.0; assay type: functional; conditions: Canis lupus familiaris, Stomach, po
[14] = system: Canis familiaris; assay: Effective dose against histamine stimulated gastric acid secretion in adult mongrel dogs given orally; assay type: functional; conditions: Canis lupus familiaris, Stomach, po
[15] = organism: Rattus norvegicus; assay: Oral gastric cytoprotective activity in the rat against ethanol-induced lesions was evaluated; NA=Inactive.; assay type: functional, organism-based; conditions: Stomach; how it was run: as §2
[16] = system: Canis familiaris; assay: Effective dose against histamine stimulated gastric acid secretion in adult mongrel dogs given intravenously; value ranges from 0.01-1.19; assay type: functional; conditions: Canis lupus familiaris, Stomach, iv

Structure (SMILES)	inhibition in vivo at 1 mg/kg [1] [%]	inhibition in vivo at 40 mg/kg [2] [%]	ED50 [3] [mg/kg]	inhibition in vivo at 2 mg/kg [4] [%]	inhibition in vivo at 4 mg/kg [5] [%]	inhibition in vivo at 5 mg/kg [6] [%]	inhibition in vivo at 8 mg/kg [7] [%]	ED50 [8] [mg/kg]	inhibition in vivo at 2 mg/kg [9] [%]	inhibition in vivo at 0.1 mg/kg [10] [%]	inhibition in vivo at 4 mg/kg [11] [%]	Relative potency [12]	ED50 [13] [mg/kg]	ED50 [14] [mg/kg]	ED50 [15]	ED50 [16] [mg/kg]
Cc1nc2c(CSc3ccccc3)cccn2c1C	31	29	6.4													
Cc1nc2c(OCc3ccc(C(F)(F)F)cc3)cccn2c1CC#N		26		44	27	59	25	3								
N#CCc1cnc2c(OCc3ccccc3)cccn12	52	99		96			46	1	6							
Cc1nc2c(CCc3ccccc3)cccn2c1CC#N		99		92		96	83	7		74	3					
Cc1nc2c(OCc3ccccc3)cccn2c1CO	57	99		80	20	80	20	16								
Cc1nc2c(OCc3cccs3)cccn2c1CC#N	90	96				99	75	7		26	17					
Cc1nc2c(NCc3ccccc3)cccn2c1CC#N		98		96	35	98	75	2		85		1.5	6.7			
Cc1nc2c(OCc3ccsc3)cccn2c1CC#N		91			77	97	88	2	40	70				2.7		
Cc1nc2c(OCCc3ccccc3)cccn2c1CC#N		70			47	95	89	6	0							
[C-]#[N+]Cc1c(C)nc2c(OCc3ccccc3)cccn12		96	2.2	94	8		94			37						
Cc1nc2c(OC(C)c3ccccc3)cccn2c1CC#N (stereo not drawn)		96		78	6	97	45	3.7								
Cc1nc2c(OCc3ccc(Cl)cc3)cccn2c1CC#N		90		58	56	95	70	6.6	30	29						
Cc1nc2c(OCc3ccccc3)cccn2c1C#N		25				4									inactive	
Cc1nc2c(OCc3ccccc3)cccn2c1C	90	99			0		26	10								
CCc1nc2c(OCc3ccccc3)cccn2c1CC#N		91		95	54		93	4		16						
Cc1nc2c(OCc3ccccc3)cccn2c1CC#N	88	98		95	42	99	77	3	20	49			4.4			0.09
Cc1nc2c(OCc3ccccc3)cccn2c1C(=O)O		0				4									inactive	
Cc1nc2cccc(CCc3ccccc3)n2c1CC#N	71	20					9	7.2								
Cc1nc2c(OCc3ccccc3)cccn2c1CC(=O)N(C)C	16	37														
